Screening results as filed in PubChem BioAssay.
In the library only some 1.5% were active in any assay of this set; here they are far more common.
TbMetRS inhib – Trypanosoma brucei MetRS inhibition; purified T. brucei MetRS, ATP depletion, Kinase-Glo luminescence; inhibition, % at 11.9 µM; 360,000 compounds, 0.4% hits; AID 624268;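 active means inhibition above a per-plate cutoff of the control wells' mean inhibition plus 3 SD, cut at about 5.5% in these data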;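 further: 0% = DMSO wells median and 100% = median of wells with control inhibitor compound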
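Material: parasite MetRS enzyme / Replication: singlicate, one well per compound / Signal: luminescence of leftover ATP / Schedule: 2 h aminoacylation at 25 °C after 15 min preincubation / Medium: HEPES-MgCl2-KCl buffer plus DTT, spermine, BSA, pyrophosphatase / Doses: 11.9 µM single point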
Rin1-Abl PPI inh – inhibitors of human Rin1-Abl protein interaction; P00519+Q13671; TR-FRET Rin1/Abl binding, biochemical; inhibition, % at 7.35 µM; 360,000 compounds, 0.4% hits; AID 588664; in the data active means inhibition above about 5%, passing the limit was not always enough
PKA-R1A activ – PKA-R1A complex activation; PKA-R1A dissociation, Cy5-IP20 fluorescence polarization; scaled: DMSO 0%, 113 µM cGMP 100%; activation, % at 11.4 µM; 340,000 compounds, 0.083% hits; AID 504707;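 active means percent activation above the mean of all tested compounds plus 3 SD, cut at about 19% in these data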;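 further: higher means more PKAc released from R1A so a rise in polarization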
Cardio protect – myocardial damage modulation in H9c2 cells; H9c2 cardiomyocytes, H2O2 injury protection, ATPLite, 2 h; protection from H2O2 cell death, % at 20 µM; 360,000 compounds, 0.63% hits;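 active means compounds giving at least 50% protection of heart cells from peroxide-induced death in the single-dose screen, raw or plate-pattern-corrected value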;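 further: 0% = DMSO wells with peroxide and 100% = DMSO wells without peroxide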
PKA-R2B act – activators of human PKA-R2B complex; PKA-R2B holoenzyme dissociation, Cy5-IP20 fluorescence polarization; R2B truncated from residue 108, S112A mutant; 0% DMSO only, 100% 113 µM cGMP; activation, % at 11.4 µM; 340,000 compounds, 0.079% hits; AID 504700;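 active means activation above a cutoff set at the mean over all compounds plus 3 SD, cut at about 18% in these data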;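 further: higher means more holoenzyme dissociation and a rise in polarization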
Target sequence (P31323 whole entry, looked up, other chains not shown, the tested form may be a part): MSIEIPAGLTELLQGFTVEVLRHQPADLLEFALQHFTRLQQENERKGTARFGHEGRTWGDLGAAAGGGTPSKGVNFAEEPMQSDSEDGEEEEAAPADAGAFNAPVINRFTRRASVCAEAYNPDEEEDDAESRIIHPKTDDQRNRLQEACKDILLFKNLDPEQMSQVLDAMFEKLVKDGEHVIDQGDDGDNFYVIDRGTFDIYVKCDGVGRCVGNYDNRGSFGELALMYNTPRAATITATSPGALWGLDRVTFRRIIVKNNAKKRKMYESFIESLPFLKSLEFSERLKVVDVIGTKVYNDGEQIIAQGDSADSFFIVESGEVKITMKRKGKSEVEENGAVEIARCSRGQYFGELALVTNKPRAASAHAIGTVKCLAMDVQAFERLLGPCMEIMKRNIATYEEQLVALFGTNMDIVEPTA
The depositor's hits bear a star; · = no result given.

SMILES | TbMetRS inhib | Rin1-Abl PPI inh | PKA-R1A activ | Cardio protect | PKA-R2B act
Cc1ccc(C(C)C)c(OCC(=O)Nc2ccccc2N2CCN(C)CC2)c1 | -1.2 | 2.1 | 2.0 | 34.4 | -2.0
COc1ccc(COC(=O)C2CCN(C(=O)c3ccc(Cl)cc3)CC2)cc1F | -0.5 | 0.5 | -11.9 | -9.8 | -6.3
COc1cccc(C(=O)CSc2nnc(-c3cc(OC)c(OC)c(OC)c3)o2)c1 | -0.4 | 2.5 | 6.0 | 58.0* | 8.8
NC(=S)N=Nc1c(O)cc(O)c2[nH]c(=O)ccc12 | 0.1 | 14.5* | -3.8 | -7.5 | 0.7
S=C(NCCSCc1c(Cl)cccc1Cl)Nc1ccccc1 | -0.5 | 1.8 | 1.4 | -19.2 | -3.6
CN(C)CCCN(C(=O)C1COc2ccccc2O1)c1nc2cc3c(cc2s1)OCO3 (stereo unspecified) | 0.2 | -2.5 | 3.4 | 13.0 | 7.4
COc1ccccc1OCCSc1nc2ccccc2c(=O)[nH]1 | -1.0 | 3.7 | -1.0 | 66.3* | -1.0
Cc1sc2nc(SCC(=O)NCc3ccco3)[nH]c(=O)c2c1C | 0.5 | 1.6 | 0.7 | 59.8* | 3.5
Cc1ccc(C(=O)OCC(=O)Nc2sccc2C(N)=O)cc1NC(=O)c1ccco1 | -0.7 | -3.1 | -12.6 | 94.0* | -5.7
COc1cccc(OC)c1C(=O)Nc1cc(C)nn1-c1nc2ccccc2[nH]1 | -0.5 | 0.4 | -11.4 | 77.2* | -9.4
O=C(CS(=O)CC(=O)NC12CC3CC(CC(C3)C1)C2)Nc1ccc(F)cc1 (stereo unspecified) | -0.7 | 1.6 | -0.9 | 2.1 | 5.5
COc1ccc(C(=O)Nc2cc(C)nn2-c2nc3ccccc3[nH]2)c(OC)c1 | -0.2 | 0.1 | 1.4 | 63.2* | -8.6
O=C(N/N=C/c1ccc2c(c1)OCO2)c1ccc(NC(=O)c2ccccc2Cl)cc1 | -1.1 | -1.5 | 1.5 | 56.1* | -2.5
CCOC(=O)c1cnc(SC)nc1Oc1cccc(NC(=O)c2ccc(C)cc2)c1 | -0.3 | -1.3 | -1.0 | -3.3 | 10.1
C/C(=N\NC(=O)c1c(Br)c(C)nn1C)c1ccc(NC(=O)c2ccoc2C)cc1 | -0.1 | -4.4 | 0.3 | 51.5* | -8.7
CCN1C(=O)[C@H]2[C@@H](c3ccc(OC)cc3)N3C(=O)CN(CCOC)C(=O)[C@@]3(Cc3ccccc3)[C@H]2C1=O | -0.3 | 7.0 | 13.7 | -7.8 | -4.2
COc1cccc(Cn2nc(C(=O)O)c3ccccc3c2=O)c1 | -1.4 | 1.5 | -6.8 | 64.0* | 6.3
O=C(CCc1nc2ccccc2[nH]1)N1CCN(C(=O)c2ccco2)CC1 | -1.3 | -1.5 | -14.2 | -3.9 | 0.5
CNc1ccccc(C(=O)/C=C/c2ccccc2OC)c1=O | 0.5 | 3.0 | -5.7 | 51.2* | -6.2
CC1(C)CC2CC(C)(CN2C(=O)COC(=O)Cn2[nH]c(=O)c3ccccc3c2=O)C1 (stereo unspecified) | 0.6 | -3.3 | -7.1 | 51.7* | -18.2
O=C(Cn1c(C(F)(F)F)nc2ccccc21)N=Nc1c(O)[nH]c2ccc(Br)cc12 | 0.1 | 3.8 | 4.9 | -10.3 | -1.1
O=C(COc1ccccc1Cl)NNC(=O)c1ccc2c(=O)n3c(nc2c1)CCC3 | 0.1 | 0.4 | -4.0 | 14.5 | -3.8
O=C(OCc1nnc(-c2ccccc2)o1)c1ccc([N+](=O)[O-])s1 | 0.0 | -3.4 | 11.7 | 52.1* | 2.3
COc1ccc(Cc2ccccc2C(=O)O)cc1 | -0.1 | 1.8 | 4.2 | 9.3 | 4.5
CCOC(=O)N1CCN(C(=O)COc2ccc3c(c2)C(=O)CC(C)(C)O3)CC1 | 0.1 | -1.8 | 1.9 | -5.6 | 0.6
SMILES | TbMetRS inhib | Rin1-Abl PPI inh | PKA-R1A activ | Cardio protect | PKA-R2B act
COc1ccc(NC(=O)N(C)[C@H]2C[C@H]3c4[nH]c5ccc(-c6ccc7c(c6)OCO7)cc5c4CCN3C[C@H]2[C@H](C)O)cc1 | 0.0 | -3.5 | -6.9 | 54.3* | -3.5
Cc1ccc(S(=O)(=O)N(C)C)cc1NC(=O)COC(=O)Cc1n[nH]c(=O)c2ccccc12 | -0.1 | -0.6 | -17.0 | 74.7* | -6.4
O=c1[nH]c(SCCOc2ccccc2F)nc2ccccc12 | -0.2 | -1.6 | -6.4 | 12.1 | 3.8
Oc1ccc2c(c1)OCC1(O)Cc3cc(O)c(O)cc3C21 (stereo unspecified) | 0.8 | 4.8 | -8.2 | 2.4 | 2.8
CC1CN(c2ccc([N+](=O)[O-])nc2)CC(C)O1 (stereo unspecified) | -0.2 | 0.2 | -8.9 | -1.1 | -0.9
O=C(CCc1nc2ccccc2c(=O)[nH]1)NNC(=O)c1cccc(Cl)c1 | 1.3 | 2.5 | -13.1 | 69.7* | -5.2
CCN(CC)c1ccc(N=Cc2cc(Br)ccc2O)cc1 | -0.8 | 5.9 | -37.6 | -5.0 | -32.0
COc1cccc(C(=O)OCC(=O)NC2CCCc3ccccc32)c1O (stereo unspecified) | -0.1 | -0.1 | -2.7 | -3.7 | -0.5
